ChEMBL document CHEMBL1156107, “Synthesis of new alkylaminooxysterols with potent cell differentiating activities: identification of leads for the treatment of cancer and neurodegenerative diseases” (J Med Chem, 2009)
The source made the active and inactive calls. No cut-off for these calls is given here.

Columns and labels:
U-937 [1] = assay: Induction of dendrite out growth in IL-4/GMCSF-stimulated human U937 cells assessed as dendrite length at 100 nM after 48 hrs by light microscopy; format: functional
Outline: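 U937 cells at 1.1 × 10⁶ cells/mL were primed with 10 ng/mL PMA for 48 h in RPMI with 10% heat-inactivated serum. Adherent cells were then given 100 ng/mL IL-4 plus 100 ng/mL GM-CSF or 100 nM compound for 48 h. Dendrite length scored by light microscopy, from none to over 100 μm with a contact network.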

U-937 [2] = assay: Cytotoxicity against human U937 cells after 3 days by trypan blue exclusion assay; format: functional, cell-based
Outline: (§1)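 U937 and P19 cells treated with compound. Cell death scored by trypan blue exclusion, with cells scraped, suspended in 0.25% w/v trypan blue in PBS and counted in a Malassez cell. IC50 is the concentration giving 50% cytotoxicity.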

P19 [3] = assay: Induction of dendrite out growth in IL-4/GMCSF-stimulated mouse P19 cells assessed as dendrite length at 100 nM after 48 hrs by light microscopy; format: functional
P19 [4] = assay: Cytotoxicity against mouse P19 cells after 3 days by trypan blue exclusion assay; format: functional, cell-based; outline: as §1
Homo sapiens = organism: Homo sapiens; assay: Plasma concentration healthy human; format: ADME, organism-based; conditions: in vivo
[5] = Homo sapiens, U-937, 72 h, read-out: IC50
[6] = Mus musculus, P19, 72 h, read-out: IC50

| Compound | Activity (U-937 [1]) | IC50 (U-937 [2]; u-937) | Activity (P19 [3]) | IC50 (P19 [4]; p19) | IC50 (U-937 [2]; [5]) | IC50 (P19 [4]; [6]) | concentration (Homo sapiens) |
| --- | --- | --- | --- | --- | --- | --- | --- |
| CC(C)CCC[C@@H](C)[C@H]1CC[C@H]2C3=C[C@@H](NCCCNCCCCNCCCN)[C@@]4(O)C[C@@H](O)CC[C@]4(C)[C@H]3CC[C@]12C | <5 um | Not Active | 10 um | Not Active |  |  |  |
| CC(C)CCC[C@@H](C)[C@H]1CC[C@H]2C3=C[C@@H]4O[C@@]45C[C@@H](O)CC[C@]5(C)[C@H]3CC[C@]12C | inactive | Not Active | inactive | Not Active |  |  |  |
| CC(=O)O[C@H]1CC[C@]2(C)[C@H]3CC[C@]4(C)[C@@H]([C@H](C)CCCC(C)C)CC[C@H]4[C@@H]3C[C@@H](NCCc3c[nH]cn3)[C@@]2(O)C1 | 50 um |  | 50 um |  | 900 nM | 2500 nM |  |
| CC[C@H](CC[C@@H](C)[C@H]1CC[C@H]2[C@@H]3C[C@@H]4O[C@@]45C[C@@H](O)CC[C@]5(C)[C@H]3CC[C@]12C)C(C)C | inactive | Not Active | inactive | Not Active |  |  |  |
| CC[C@H](CC[C@@H](C)[C@H]1CC[C@H]2[C@@H]3C[C@@H](NCCc4c[nH]cn4)[C@@]4(O)C[C@@H](O)CC[C@]4(C)[C@H]3CC[C@]12C)C(C)C | 50 um |  | 50 um |  | 1100 nM | 2500 nM |  |
| NCCCCNCCCN [SPERMIDINE] | inactive | Not Active | inactive | Not Active |  |  |  |
| CC(C)CCC[C@@H](C)[C@H]1CC[C@H]2[C@@H]3C[C@H]4O[C@]45C[C@@H](O)CC[C@]5(C)[C@H]3CC[C@]12C | inactive | Not Active | inactive | Not Active |  |  | 1 nM |
| NCCc1c[nH]cn1 [HISTAMINE] | inactive | Not Active | inactive | Not Active |  |  |  |
| CC(C)CCC[C@@H](C)[C@H]1CC[C@H]2[C@@H]3C[C@@H]4O[C@@]45C[C@@H](O)CC[C@]5(C)[C@H]3CC[C@]12C | inactive | Not Active | inactive | Not Active |  |  | 1 nM |
| CCCC(=O)O[C@H]1CC[C@]2(C)[C@H]3CC[C@]4(C)[C@@H]([C@H](C)CCCC(C)C)CC[C@H]4[C@@H]3C[C@@H]3O[C@@]32C1 | inactive | Not Active | inactive | Not Active |  |  |  |
| CC(C)CCC[C@@H](C)[C@H]1CC[C@H]2C3=C[C@@H](NCCCCN)[C@@]4(O)C[C@@H](O)CC[C@]4(C)[C@H]3CC[C@]12C | 5 um |  | 50 um |  | 2600 nM | 2800 nM |  |
| NCCCCN [PUTRESCINE] | inactive | Not Active | inactive | Not Active |  |  |  |
